M1 ag – M1 muscarinic receptor agonists, primary screen, CHO-M1 cells, Fluo-4 calcium, agonist mode; Muscarinic acetylcholine receptor M1; Fluo-4 calcium fluorescence; hits give high values; B-score at 10 µM; 3% of 64,000 active; AID 626, 2007;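 active means fluorescence rise, raw or as B-score row- and column-corrected plate score, outside the 99.7% band of its plate's samples, either direction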
D1 allo mod – D1 CRE-luciferase signal change, two-sided – cell-based, HEK293 D1, dopamine EC30, D1 allosteric modulator project, primary screen. D(1A) dopamine receptor (Homo sapiens), P21728. dopamine EC30 potentiation; actives deviate in either direction. B-score at 10 µM. 5.9% of 58,000 active. AID 641, 2007;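 active means luminescence count or its row- and column-corrected plate score outside the 99.7% band of the plate's sample wells, on either side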
Target sequence (P21728 whole entry, looked up): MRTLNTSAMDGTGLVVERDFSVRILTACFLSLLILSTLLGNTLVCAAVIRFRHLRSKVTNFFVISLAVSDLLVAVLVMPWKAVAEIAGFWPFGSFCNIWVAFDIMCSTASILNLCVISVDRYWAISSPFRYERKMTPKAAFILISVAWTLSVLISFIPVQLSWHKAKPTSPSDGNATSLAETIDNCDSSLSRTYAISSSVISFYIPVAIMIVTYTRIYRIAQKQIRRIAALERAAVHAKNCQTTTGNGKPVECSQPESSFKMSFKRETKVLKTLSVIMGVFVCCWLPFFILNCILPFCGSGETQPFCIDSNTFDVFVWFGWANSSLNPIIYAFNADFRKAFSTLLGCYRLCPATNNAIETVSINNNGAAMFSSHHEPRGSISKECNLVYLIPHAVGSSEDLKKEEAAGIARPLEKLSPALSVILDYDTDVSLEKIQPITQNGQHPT
M1 antag – antagonists of rat M1 muscarinic receptor; 3.4% of 64,000 active; CHO-M1 cells, Fluo-4 calcium, ACh EC80 antagonist mode; hits give low values; B-score at 10 µM;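 active means calcium fluorescence response, raw or row-and-column corrected B-score, differing from the plate sample mean either way at a set confidence level, mostly lower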
RORa activator – activators of orphan receptor RORA, primary screen, cell-based, luminescence. activation, % at 10 µM. AID 560, 2006. CHO-K1 Gal4-RORA LBD luciferase reporter; percent increase over mock-subtracted basal signal. 1.5% of 65,000 active;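 active means activation above the mean of all tested compounds plus 3 SD, cut at about 49% in these data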;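 further: 0% = DMSO-treated RORA cells and 100% = added signal equal to DMSO minus mock-transfected cells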
HePTP inh – inhibitors of human HePTP phosphatase, primary screen, biochemical, absorbance, leukemia target. Tyrosine-protein phosphatase non-receptor type 7 (Homo sapiens), P35236. recombinant HePTP phosphatase activity, OD absorbance. inhibition, % at 20 µM. AID 521, 2006. 0.64% of 110,000 active; in the data active means inhibition above about 50%;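 further: plate controls were vehicle for no effect and reference inhibitor for full effect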
SF1 activator – activators of human SF-1, primary screen, cell-based, CHO-K1, Gal4-SF-1 LBD, luciferase luminescence | Steroidogenic factor 1 (Homo sapiens), Q13285 | CHO-K1 Gal4-SF-1 LBD luciferase reporter; % increase over DMSO SF-1-specific signal | activation, % at 10 µM | 1.9% of 65,000 active | AID 522, 2006;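 active means activation above the mean activation of all tested compounds plus 3 SD, cut at about 50% in these data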
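Assay system – CHO-K1 cells with Gal4–hSF-1 LBD chimera plus Gal4-driven luciferase · Quantity – 4,000 cells per well · Times – compound added 1 h post-seeding, 20 h exposure at 37 °C, 5% CO2 · Measured by – luciferase light emission · Benchmarks – DMSO and mock-transfected background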
* marks the source's active call; other numbers are inactive results. Shown are actives, neighbours in structure and some others; about 8.2% of the full set was active somewhere.

Results for C=CCN(C(=O)CNC(=O)c1ccco1)C(C(=O)NC1CCCCC1)c1ccccc1 (stereo not given) ?
M1 ag: -0.26; D1 allo mod: 0.04; M1 antag: 0.7; RORa activator: -1; HePTP inh: 3; SF1 activator: 6

Results for CCOc1ccc(N2C(=O)/C(=C/c3cc(OC)c(OC)c(OC)c3)SC2=S)cc1 ?
HePTP inh: -4

What do the screens show for `N#CCSc1nc2ccc(N3CCCCC3)cc2c(=O)n1Cc1ccccc1`?
M1 ag: -0.089; D1 allo mod: 3.2; M1 antag: -0.35; RORa activator: 12; HePTP inh: 4; SF1 activator: 8

How did CC(C)c1ccc(NC(=O)c2cccc(I)c2)cc1 do in these assays?
HePTP inh: -13

How did O=C(COC(=O)C1CC1)c1c[nH]c2ccccc12 do in these assays?
M1 ag: -0.58; D1 allo mod: -0.99; M1 antag: 0.2; RORa activator: 106*; HePTP inh: -5; SF1 activator: 37

How did Cc1ccccc1S(=O)(=O)Nc1cc(Br)c2oc3c(c2c1)C(=O)CCC3 do in these assays?
HePTP inh: -5

What do the screens show for `CCn1nc(C(=O)OCC(=O)c2c[nH]c3ccccc23)c2ccccc2c1=O`?
M1 ag: 6.1*; D1 allo mod: -3.2*; M1 antag: -1.3; RORa activator: 10; HePTP inh: 1; SF1 activator: 21

Results for COc1ccc(OC)c(Nc2ncnc3c2cnn3-c2cccc(C)c2)c1 ?
M1 ag: -0.077; M1 antag: -0.57; RORa activator: 24; SF1 activator: 26

What do the screens show for `Cc1ccc(S(=O)(=O)NCCC(=O)NCCN2CCCCCC2)cc1`?
M1 ag: -0.39; D1 allo mod: 0.68; M1 antag: 0.098; RORa activator: 9; HePTP inh: -3; SF1 activator: 4

Results for CC1CCc2c(sc(NC(=O)c3ccc(Cl)c(Cl)c3)c2C(N)=O)C1 (stereo not given) ?
HePTP inh: 105*

Results for COc1ccc(OC)c(C2/C(=C(\O)c3ccc4c(c3)OCCO4)C(=O)C(=O)N2CCCN(C)C)c1 (stereo not given) ?
M1 ag: 0.14; D1 allo mod: 1.5; M1 antag: -0.0051; RORa activator: -4; HePTP inh: 3; SF1 activator: -12

Results for O=C(NCC1CCCO1)c1csc2c1CCCCC2 (stereo not given) ?
M1 ag: -0.64; D1 allo mod: -3.3*; M1 antag: 0.46; RORa activator: 6; HePTP inh: -5; SF1 activator: -5

What do the screens show for `O=C(OCC(=O)N1CCc2ccccc21)C1=COCCO1`?
M1 ag: 0.7; D1 allo mod: 0.33; M1 antag: 0.069; RORa activator: 4; HePTP inh: 10; SF1 activator: 2

Results for CCC(=O)Nc1cc2nn(-c3ccc(OC)cc3)nc2cc1C ?
M1 ag: 0.16; D1 allo mod: -5*; M1 antag: 0.43; RORa activator: 11; HePTP inh: -5; SF1 activator: -24

Results for COc1ccc(-c2nnc(SC(C)C(=O)Nc3ccc4c(c3)OCCO4)o2)cc1 (stereo not given) ?
M1 ag: 0.22; D1 allo mod: -0.84; M1 antag: 0.52; RORa activator: 25; HePTP inh: -1; SF1 activator: 50*

How did COc1ccc(NC2=NC3(CCCC3)N=C(N)N2)cc1 do in these assays?
HePTP inh: -9

Results for Cn1ccnc1SCC(=O)Nc1ccc2ccccc2c1 ?
M1 ag: 0.047; D1 allo mod: -6.6*; M1 antag: 0.24; RORa activator: 48; HePTP inh: 6; SF1 activator: 22

How did Cn1c(SCc2ccccn2)nnc1-c1cnccn1 do in these assays?
M1 ag: -0.24; M1 antag: -0.35; RORa activator: 14; HePTP inh: 3; SF1 activator: 34

Results for CC(=O)Nc1ccc(Nc2ncnc3c2cnn3-c2ccccc2)cc1 ?
M1 ag: -0.0075; D1 allo mod: -0.68; M1 antag: -0.046; RORa activator: 55*; HePTP inh: 1; SF1 activator: 33

Results for COc1ccccc1/C=C1\SC(=S)N(c2ccc(F)cc2)C1=O ?
HePTP inh: 10

Assay outcomes deposited in PubChem BioAssay by several laboratories.
